Results taken from ChEMBL document CHEMBL4765302, “Design, synthesis and biological evaluation of novel histone deacetylase1/2 (HDAC1/2) and cyclin-dependent Kinase2 (CDK2) dual inhibitors against malignant cancer” (Eur J Med Chem, 2020).
Active and inactive are the calls of the source. The rule behind the calls is not given here.

Experiments:
HCT-116 [1] = assay: Induction of apoptosis in human HCT-116 cells assessed as early apoptotic cells at 2 uM incubated for 48 hrs by annexin V-FITC and PI staining based flow cytometry (reference value: 4.14 %); assay type: functional
HepG2 = assay: Antiproliferative activity against human HepG2 cells assessed as reduction in cell growth incubated for 72 hrs by CCK-8 assay; assay type: functional, cell-based; settings: HepG2, 72 h
Procedure, shortened: (§1)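 IC50 by CCK-8 assay across five solid-tumour lines (HCT116, HepG2, H460, HeLa, A375). Run only for compounds chosen after the single-concentration screen, with CS055 and roscovitine as references.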

[2] = target: Cyclin-dependent kinase 2 (Homo sapiens) (UniProt P24941); assay: Inhibition of CDK2 in human A-375 cells at 1 uM incubated for 12 hrs by DAPI and immunofluorescence staining based confocal microscopic analysis; assay type: cell-based
A-375 [3] = assay: Cytotoxicity against human A-375 cells assessed as effect on cell morphology at 0.5 to 8 micromol incubated for 48 hrs by microscopic analysis; assay type: functional, cell-based; settings: dose 0.5-8 µmol
Procedure, shortened: (§2)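 Five cancer cell lines treated with compound or DMSO (0.1 %) for 48 h. Morphology inspected by light microscopy at 10× objective.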

A-375 [4] = assay: Inhibition of HDAC in human A-375 cells assessed as increase the acetylation of histone H3 at 1 uM incubated for 12 hrs by DAPI and immunofluorescence staining based confocal microscopic analysis; assay type: cell-based
[5] = Tmax in ICR mouse at 20 mg/kg, ip measured upto 24 hrs by LC-MS/MS analysis; settings: in vivo
HCT-116 [6] = assay: Cytotoxicity against human HCT-116 cells assessed as effect on cell morphology at 0.5 to 8 micromol incubated for 48 hrs by microscopic analysis; assay type: functional, cell-based; settings: dose 0.5-8 µmol; procedure, shortened: as §2
HeLa [7] = assay: Induction of apoptosis in human HeLa cells assessed as viable cells at 2 uM incubated for 48 hrs by annexin V-FITC and PI staining based flow cytometry (reference value: 98.5 %); assay type: functional; settings: read-out: Activity
HCT-116 [8] = assay: Antiproliferative activity against human HCT-116 cells assessed as reduction in cell growth at 2 uM incubated for 72 hrs by CCK-8 assay relative to control; assay type: functional
NCI-H460 [9] = assay: Induction of apoptosis in human NCI-H460 cells assessed as early apoptotic cells at 2 uM incubated for 48 hrs by annexin V-FITC and PI staining based flow cytometry (reference value: 2.88 %); assay type: functional
[10] = Half life in ICR mouse at 20 mg/kg, ip measured upto 24 hrs by LC-MS/MS analysis; settings: in vivo
NCI-H460 [11] = assay: Antiproliferative activity against human H460 cells assessed as reduction in cell growth at 8 uM incubated for 72 hrs by CCK-8 assay relative to control; assay type: functional
HCT-116 [12] = assay: Induction of apoptosis in human HCT-116 cells assessed as necrotic cells incubated for 48 hrs by annexin V-FITC and PI staining based flow cytometry; assay type: functional, cell-based; settings: dose 0.5-2 µM
NCI-H460 [13] = assay: Induction of apoptosis in human NCI-H460 cells assessed as late apoptotic cells at 1 uM incubated for 48 hrs by annexin V-FITC and PI staining based flow cytometry (reference value: 6.11 %); assay type: functional
HCT-116 [14] = assay: Induction of apoptosis in human HCT-116 cells assessed as necrotic cells at 0.5 uM incubated for 48 hrs by annexin V-FITC and PI staining based flow cytometry (reference value: 0.124 %); assay type: functional
HCT-116 [15] = assay: Induction of cell cycle arrest in human HCT-116 cells assessed as reduction in G0/G1 phase at 0.5 to 2 uM incubated for 24 hrs by PI staining based flow cytometry; assay type: functional; settings: dose 0.5-2 µM
Procedure, shortened: (§3)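 Treatment at 2, 1 and 0.5 μM for 24 h, alongside CS055 and roscovitine, against a DMSO (0.1 %) blank. Cells then stained with propidium iodide and analyzed by flow cytometry.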

NCI-H460 [16] = assay: Antimigratory activity against human NCI-H460 cells assessed as inhibition of migration at 0.5 uM incubated for 48 hrs by microscopic based wound healing test; assay type: functional, cell-based
Procedure, shortened: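 Scratch (wound-healing) migration assay in A375 and H460 cells seeded in 12-well plates. Cells exposed to compound, CS055, roscovitine or DMSO blank for 48 h. At least two independent experiments.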

HCT-116 [17] = assay: Induction of apoptosis in human HCT-116 cells assessed as viable cells at 2 uM incubated for 48 hrs by annexin V-FITC and PI staining based flow cytometry (reference value: 93.9 %); assay type: functional; settings: read-out: Activity
HCT-116 [18] = assay: Induction of apoptosis in human HCT-116 cells assessed as late apoptotic cells at 2 uM incubated for 48 hrs by annexin V-FITC and PI staining based flow cytometry (reference value: 1.88 %); assay type: functional
Histone deacetylase 2 = Histone deacetylase 2 (Homo sapiens, UniProt Q92769); assay: Inhibition of recombinant human HDAC2 using FLUOR-DE-LYS-Green as substrate incubated for 10 mins followed by substrate addition and measured after 30 mins by fluorescence based assay
Procedure, shortened: (§4)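 IC50 values reported as means of at least two separate determinations, expressed as mean ±SD.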

A-375 [19] = assay: Induction of apoptosis in human A-375 cells assessed as early apoptotic cells at 0.5 uM incubated for 48 hrs by annexin V-FITC and PI staining based flow cytometry (reference value: 1.34 %); assay type: functional
HeLa [20] = assay: Induction of cell cycle arrest in human HeLa cells assessed as G2/M phase at 0.5 uM incubated for 24 hrs by PI staining based flow cytometry (reference value: 7.89 %); assay type: functional; procedure, shortened: as §3
HeLa [21] = assay: Antiproliferative activity against human HeLa cells assessed as reduction in cell growth incubated for 72 hrs by CCK-8 assay; assay type: functional, cell-based; procedure, shortened: as §1
A-375 [22] = assay: Induction of apoptosis in human A-375 cells assessed as late apoptotic cells at 2 uM incubated for 48 hrs by annexin V-FITC and PI staining based flow cytometry (reference value: 2.24 %); assay type: functional
A-375 [23] = assay: Induction of cell cycle arrest in human A-375 cells assessed as G2/M phase at 0.5 uM incubated for 24 hrs by PI staining based flow cytometry (reference value: 13.7 %); assay type: functional; procedure, shortened: as §3
HCT-116 [24] = assay: Antiproliferative activity against human HCT-116 cells assessed as reduction in cell growth incubated for 72 hrs by CCK-8 assay; assay type: functional, cell-based; settings: HCT-116, 72 h; procedure, shortened: as §1
HeLa [25] = assay: Induction of cell cycle arrest in human HeLa cells assessed as reduction in G0/G1 phase at 0.5 to 2 uM incubated for 24 hrs by PI staining based flow cytometry; assay type: functional; settings: dose 0.5-2 µM; procedure, shortened: as §3
HCT-116 [26] = assay: Antitumor activity against human HCT-116 cells xenografted in Balb/c mouse assessed as tumor growth inhibition at 100 mg/kg, ip administered for 21 days and measured on day 21 relative to control; assay type: functional; settings: HCT-116, ip, 504 h, time 21 day, read-out: GI
Procedure, shortened: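 HCT116 xenografts in BALB/c nude mice. Dosing started when tumours reached 100–300 mm³: intraperitoneal injection once daily for 21 days at 25, 50 or 100 mg/kg, versus blank. Body weight monitored. Tumour growth inhibition computed against blank.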

[27] = MRT (0 to t) in ICR mouse at 4 mg/kg, iv measured upto 24 hrs by LC-MS/MS analysis; assay type: ADME, organism-based; settings: in vivo
Histone deacetylase 1 = Histone deacetylase 1 (Homo sapiens, UniProt Q13547); assay: Inhibition of recombinant human HDAC1 using SIRT1 as substrate incubated for 10 mins followed by substrate addition and measured after 30 mins by fluorescence based assay; procedure, shortened: as §4
Chain of Histone deacetylase 1 (Q13547 whole entry): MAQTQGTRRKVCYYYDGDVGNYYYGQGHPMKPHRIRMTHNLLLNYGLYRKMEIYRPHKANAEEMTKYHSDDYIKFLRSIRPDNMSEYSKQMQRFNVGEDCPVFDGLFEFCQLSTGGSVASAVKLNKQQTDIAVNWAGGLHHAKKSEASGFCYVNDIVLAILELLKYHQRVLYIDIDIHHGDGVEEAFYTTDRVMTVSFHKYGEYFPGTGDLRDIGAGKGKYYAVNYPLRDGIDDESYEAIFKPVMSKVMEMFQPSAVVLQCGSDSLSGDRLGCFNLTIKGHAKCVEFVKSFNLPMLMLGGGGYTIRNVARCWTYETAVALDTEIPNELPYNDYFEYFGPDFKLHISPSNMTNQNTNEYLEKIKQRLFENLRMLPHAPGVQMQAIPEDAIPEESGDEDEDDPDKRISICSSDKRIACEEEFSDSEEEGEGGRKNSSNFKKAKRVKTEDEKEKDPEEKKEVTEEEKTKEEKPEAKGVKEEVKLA

Chain of Histone deacetylase 2 (Q92769 whole entry): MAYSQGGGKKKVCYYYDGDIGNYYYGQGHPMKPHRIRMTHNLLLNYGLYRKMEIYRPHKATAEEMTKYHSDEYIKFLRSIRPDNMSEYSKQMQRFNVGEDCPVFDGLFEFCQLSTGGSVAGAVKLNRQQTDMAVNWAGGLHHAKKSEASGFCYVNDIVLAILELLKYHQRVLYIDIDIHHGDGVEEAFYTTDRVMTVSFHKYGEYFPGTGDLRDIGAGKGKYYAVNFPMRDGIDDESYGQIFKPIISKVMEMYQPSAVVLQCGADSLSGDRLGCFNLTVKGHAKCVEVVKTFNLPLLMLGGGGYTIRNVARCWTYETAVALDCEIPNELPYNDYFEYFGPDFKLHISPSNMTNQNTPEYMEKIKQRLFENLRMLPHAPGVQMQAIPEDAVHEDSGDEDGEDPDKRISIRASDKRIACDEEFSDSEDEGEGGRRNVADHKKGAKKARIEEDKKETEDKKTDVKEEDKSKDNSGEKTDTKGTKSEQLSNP

IC50 (HepG2): 860 nM | inhibition [2]: Active | Tmax [5]: 2 h | half-life [10]: 2.84 h | IC50 (Histone deacetylase 2): 23.1 nM | IC50 (HeLa [21]): 1050 nM | IC50 (HCT-116 [24]): 580 nM | MRT last at 24 h [27]: 0.563 h | IC50 (Histone deacetylase 1): 70.7 nM
SMILES: Cc1ccc(Nc2nc(Cl)nc3c2ncn3Cc2ccc(C(=O)Nc3ccccc3N)cc2)cc1
Activity (HCT-116 [1]): 76.2% | Activity (A-375 [3]): Active | inhibition (A-375 [4]): Active | Activity (HCT-116 [6]): Active | viability at 2 µM (HeLa [7]): 77.4% | inhibition at 2 µM (HCT-116 [8]): 76.3% | Activity (NCI-H460 [9]): 12% | inhibition at 8 µM (NCI-H460 [11]): 82.5% | Activity (HCT-116 [12]): Dose-dependent effect | Activity (NCI-H460 [13]): 17.5% | Activity (HCT-116 [14]): 1.37% | Activity (HCT-116 [15]): Active | inhibition (NCI-H460 [16]): Active | viability at 2 µM (HCT-116 [17]): 9.72% | Activity (HCT-116 [18]): 13.4% | Activity (A-375 [19]): 10.6% | Activity (HeLa [20]): 51.85% | Activity (A-375 [22]): 84.8% | Activity (A-375 [23]): 57.03% | Activity (HeLa [25]): Active | inhibition in vivo at 100 mg/kg (HCT-116 [26]): 44%
